Reference: ChEMBL document CHEMBL1144486, “Synthesis, biological activity and molecular modelling of new trisubstituted 8-azaadenines with high affinity for A1 adenosine receptors” (Eur J Med Chem, 2007)

Columns and labels:
[1] = molecular target: T1, Adenosine receptor A3 (Homo sapiens) (UniProt P0DMS8); assay: Displacement of [3H]NECA from human recombinant adenosine A3 receptor expressed in CHO cells at 1 uM; format: cell-based
T1 sequence (whole entry): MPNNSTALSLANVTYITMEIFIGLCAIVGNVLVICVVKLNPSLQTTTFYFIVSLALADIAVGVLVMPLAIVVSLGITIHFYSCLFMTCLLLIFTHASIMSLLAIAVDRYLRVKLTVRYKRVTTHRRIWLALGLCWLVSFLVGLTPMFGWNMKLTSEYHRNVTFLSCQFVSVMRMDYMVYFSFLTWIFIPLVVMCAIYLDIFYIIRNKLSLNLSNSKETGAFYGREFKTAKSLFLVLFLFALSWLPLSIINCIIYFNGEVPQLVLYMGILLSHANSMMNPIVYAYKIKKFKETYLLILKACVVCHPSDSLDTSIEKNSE
Method in brief: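 Membranes from CHO cells expressing recombinant human A3 receptor incubated 120 min at 25 °C with 6 nM [3H]NECA and a single compound concentration, in duplicate, in Tris-HCl buffer. Nonspecific binding defined with R-PIA. Percent inhibition of specific binding recorded.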

Adenosine receptor A1 = molecular target: T2, Adenosine receptor A1 (Bos taurus, UniProt P28190); assay: Displacement of [3H]DPCPX from bovine cerebral cortex adenosine A1 receptor; format: tissue-based
T2 sequence (P28190 whole entry): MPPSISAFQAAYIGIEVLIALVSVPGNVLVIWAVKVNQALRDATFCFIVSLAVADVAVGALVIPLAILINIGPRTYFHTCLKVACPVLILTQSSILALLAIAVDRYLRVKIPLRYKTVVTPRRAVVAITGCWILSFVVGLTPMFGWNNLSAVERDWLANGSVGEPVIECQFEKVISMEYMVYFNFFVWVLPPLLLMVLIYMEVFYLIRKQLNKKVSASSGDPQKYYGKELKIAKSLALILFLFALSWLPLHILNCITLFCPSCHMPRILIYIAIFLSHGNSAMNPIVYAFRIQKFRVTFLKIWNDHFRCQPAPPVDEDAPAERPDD
Method in brief: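 Nonspecific binding defined with CPA. Reaction stopped by dilution with ice-cold 50 mM Tris-HCl, then GF/C filtration and three washes. Bound radioactivity counted by liquid scintillation. Each test repeated until at least three consistent results were obtained and averaged for Ki.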

[2] = molecular target: Adenosine receptor A2a (Homo sapiens) (UniProt P29274); assay: Displacement of [3H]ZM-241385 from human recombinant adenosine A2A receptor expressed in CHO cells at 1 uM; format: cell-based
Method in brief: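 Membranes from CHO cells expressing recombinant human A2A receptor incubated 120 min at 25 °C with 4 nM [3H]ZM241385 and a single compound concentration, in duplicate, in Tris-HCl buffer. Nonspecific binding defined with NECA. Percent inhibition of specific binding recorded.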

Adenosine receptor A2a (Homo sapiens), sequence (P29274 whole entry): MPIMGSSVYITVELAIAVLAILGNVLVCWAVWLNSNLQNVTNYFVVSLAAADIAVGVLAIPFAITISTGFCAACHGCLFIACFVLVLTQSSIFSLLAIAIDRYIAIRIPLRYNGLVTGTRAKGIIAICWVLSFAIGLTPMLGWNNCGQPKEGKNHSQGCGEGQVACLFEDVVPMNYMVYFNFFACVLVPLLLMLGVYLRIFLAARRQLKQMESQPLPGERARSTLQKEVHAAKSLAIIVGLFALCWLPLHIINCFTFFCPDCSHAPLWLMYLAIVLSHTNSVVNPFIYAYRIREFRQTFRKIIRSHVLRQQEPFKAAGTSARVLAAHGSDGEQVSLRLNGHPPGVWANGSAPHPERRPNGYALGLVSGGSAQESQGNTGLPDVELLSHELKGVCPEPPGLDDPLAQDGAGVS

| SMILES | inhibition [1] [%] | Ki (Adenosine receptor A1) [nM] | inhibition [2] [%] |
| --- | --- | --- | --- |
| CCCCNc1nc(-c2ccccc2)nc2c1nnn2Cc1ccccc1Cl | < 50 | 79 | < 50 |
| CCCCCCNc1nc(-c2ccccc2)nc2c1nnn2Cc1ccccc1Cl | < 50 | 31 | < 50 |
| OCCNc1nc(-c2ccccc2)nc2c1nnn2Cc1ccccc1Cl | < 50 | 116 | < 50 |
| CC(O)CNc1nc(-c2ccccc2)nc2c1nnn2Cc1ccccc1C(F)(F)F (stereo not given) | < 50 | – | < 50 |
| CNc1nc(-c2ccccc2)nc2c1nnn2Cc1ccccc1C(F)(F)F | < 50 | 14.9 | < 50 |
| CCCNc1nc(-c2ccccc2)nc2c1nnn2Cc1ccccc1F | < 50 | 3.2 | < 50 |
| FC(F)(F)c1ccccc1Cn1nnc2c(NC3CCCCC3)nc(-c3ccccc3)nc21 | < 50 | 6.8 | < 50 |
| CNc1nc(-c2ccccc2)nc2c1nnn2Cc1ccccc1Cl | < 50 | 191 | < 50 |
| CCCCNc1nc(-c2ccccc2)nc2c1nnn2Cc1ccccc1C(F)(F)F | < 50 | 6.5 | < 50 |
| Clc1ccccc1Cn1nnc2c(NC3CCCC3)nc(-c3ccccc3)nc21 | < 50 | 9 | < 50 |
| c1ccc(Cn2nnc3c(NC4CCC4)nc(-c4ccccc4)nc32)cc1 | < 50 | 5 | < 50 |
| FC(F)(F)c1ccccc1Cn1nnc2c(NC3CCCC3)nc(-c3ccccc3)nc21 | < 50 | 0.6 | < 50 |
| OCCNc1nc(-c2ccccc2)nc2c1nnn2Cc1ccccc1F | < 50 | 54 | < 50 |
| CCCCNc1nc(-c2ccccc2)nc2c1nnn2Cc1ccccc1 | < 50 | 11 | < 50 |
| CCNc1nc(-c2ccccc2)nc2c1nnn2Cc1ccccc1C(F)(F)F | < 50 | – | < 50 |
| Clc1ccccc1Cn1nnc2c(NC3CCC3)nc(-c3ccccc3)nc21 | < 50 | 24 | < 50 |
| Clc1ccccc1Cn1nnc2c(NC3CC3)nc(-c3ccccc3)nc21 | < 50 | 11 | < 50 |
| CCCNc1nc(-c2ccccc2)nc2c1nnn2Cc1ccccc1Cl | < 50 | 101 | < 50 |
| OCCNc1nc(-c2ccccc2)nc2c1nnn2Cc1ccccc1 | < 50 | 38 | < 50 |
| OCCCNc1nc(-c2ccccc2)nc2c1nnn2Cc1ccccc1 | < 50 | 21.4 | < 50 |
| CCCNc1nc(-c2ccccc2)nc2c1nnn2Cc1ccccc1 | < 50 | 37 | < 50 |
| c1ccc(Cn2nnc3c(NC4CC4)nc(-c4ccccc4)nc32)cc1 | < 50 | 11.3 | < 50 |
| CNc1nc(-c2ccccc2)nc2c1nnn2Cc1ccccc1 | < 50 | 353 | < 50 |

| SMILES | inhibition [1] [%] | Ki (Adenosine receptor A1) [nM] | inhibition [2] [%] |
| --- | --- | --- | --- |
| CCCCCCNc1nc(-c2ccccc2)nc2c1nnn2Cc1ccccc1 | < 50 | 13.2 | < 50 |
| CNc1nc(-c2ccccc2)nc2c1nnn2Cc1ccccc1F | < 50 | 25 | < 50 |
| CC(O)CNc1nc(-c2ccccc2)nc2c1nnn2Cc1ccccc1Cl (stereo not given) | < 50 | 32 | < 50 |
| CCNc1nc(-c2ccccc2)nc2c1nnn2Cc1ccccc1Cl | < 50 | 463 | < 50 |
| CCNc1nc(-c2ccccc2)nc2c1nnn2Cc1ccccc1F | < 50 | 11 | < 50 |
| OCCCNc1nc(-c2ccccc2)nc2c1nnn2Cc1ccccc1Cl | < 50 | 33 | < 50 |
| CCCCCCNc1nc(-c2ccccc2)nc2c1nnn2Cc1ccccc1C(F)(F)F | < 50 | – | < 50 |
| CCCNc1nc(-c2ccccc2)nc2c1nnn2Cc1ccccc1C(F)(F)F | < 50 | – | < 50 |
| OCCCNc1nc(-c2ccccc2)nc2c1nnn2Cc1ccccc1F | < 50 | 3.7 | < 50 |
| CC(O)CNc1nc(-c2ccccc2)nc2c1nnn2Cc1ccccc1 (stereo not given) | < 50 | 7.5 | < 50 |
| Fc1ccccc1Cn1nnc2c(NC3CCCCC3)nc(-c3ccccc3)nc21 | < 50 | 1.15 | < 50 |
| FC(F)(F)c1ccccc1Cn1nnc2c(NC3CC3)nc(-c3ccccc3)nc21 | < 50 | 7.8 | < 50 |
| Fc1ccccc1Cn1nnc2c(NC3CCCC3)nc(-c3ccccc3)nc21 | < 50 | 6.7 | < 50 |
| Clc1ccccc1Cn1nnc2c(NC3CCCCC3)nc(-c3ccccc3)nc21 | < 50 | 34 | < 50 |
| Fc1ccccc1Cn1nnc2c(NC3CC3)nc(-c3ccccc3)nc21 | < 50 | 15 | < 50 |
| c1ccc(Cn2nnc3c(NC4CCCC4)nc(-c4ccccc4)nc32)cc1 | < 50 | 11 | < 50 |
| CC(O)CNc1nc(-c2ccccc2)nc2c1nnn2Cc1ccccc1F (stereo not given) | < 50 | 4.8 | < 50 |
| OCCCNc1nc(-c2ccccc2)nc2c1nnn2Cc1ccccc1C(F)(F)F | < 50 | 147 | < 50 |
| CCCCNc1nc(-c2ccccc2)nc2c1nnn2Cc1ccccc1F | < 50 | 4.3 | < 50 |
| CCNc1nc(-c2ccccc2)nc2c1nnn2Cc1ccccc1 | < 50 | 91 | < 50 |
| OCCNc1nc(-c2ccccc2)nc2c1nnn2Cc1ccccc1C(F)(F)F | < 50 | – | < 50 |
| CCCCCCNc1nc(-c2ccccc2)nc2c1nnn2Cc1ccccc1F | < 50 | 25 | < 50 |
